One data set has as its system Vero. Put plainly: (§1) Cytotoxicity against African green monkey Vero cells after 3 days by hemocytometric method. The data set is classed as cell-based. Particulars: chlorocebus sabaeus, vero, 72 h.
The subject of a further data set is CCRF-CEM. Put plainly: (§2) Cytotoxicity against human CEM cells after 6 days by trypan blue exclusion method. In kind it is cell-based. To be noted: ccrf-cem, 144 h.
In a further data set the test system is Huh-7. Kind of data set: (§3) Cytotoxicity against human HuH7 cells assessed as reduction in rRNA levels after 5 days by RT-PCR analysis. The data set is classed as cell-based. Particulars: huh-7, 120 h. In short, it runs like this:
(§4)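 Huh-7 cells carrying a genotype 1b subgenomic HCV replicon were exposed to compounds at concentrations […]. Total RNA was then extracted and amplified to quantify both replicon HCV RNA (antiviral read-out) and cellular ribosomal RNA (cytotoxicity read-out), in the same cultures at the same time.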

The test system of the next data set is Hepatitis C virus. Put plainly: Antiviral activity against HCV genotype 1b subgenomic replicon infected in human HuH7 clone B cells assessed as inhibition of viral RNA replication after 5 days by RT-PCR method. Particulars: subtype 1b, Huh-7, 120 h. In kind it is functional, organism-based, Hepacivirus hominis. In outline:
as §4

In another data set the test system is PBMC. Put plainly: (§5) Cytotoxicity against human PBMC after 6 days by trypan blue exclusion method. The data set is classed as cell-based. To be noted: pbmc, 144 h.
Data set [1] in a line: as §1. Particulars: chlorocebus sabaeus, Vero cells. The data set is classed as cell-based.
Data set [2] can be described thus: as §2. To be noted: CEM cells. The data set is classed as cell-based, CCRF-CEM.
Data set [3] in a line: as §3. Particulars: HuH7 cells. In kind it is cell-based, Huh-7. In short, it runs like this:
as §4

A short description of data set [4]: as §5. The data set is classed as cell-based. To be noted: PBMC.

Consider `Nc1ccn([C@@H]2O[C@H](CO)[C@@H](O)[C@@]2(F)Cl)c(=O)n1`, for which the CC50 with Vero is 63 µM; in the data set with CCRF-CEM it was 11 µM; in the data set with Huh-7, 12 µM; in the data set with PBMC it was 9.3 µM. The EC50 in the data set with Hepatitis C virus was over 10 µM.

Turning to `O=c1ccn([C@@H]2O[C@H](CO)[C@@H](O)[C@@]2(F)Cl)c(=O)[nH]1`, the CC50 in the data set with Vero, with CCRF-CEM, with Huh-7 and in the data set on PBMC was over 100 µM in each case. For the same compound, in the data set on Hepatitis C virus, the EC50 was over 10 µM. The EC90 in the data set with Hepatitis C virus is over 10 µM.

Turning to `Nc1ncnc2c1ncn2[C@@H]1O[C@H](CO)[C@@H](O)[C@@]1(F)Cl`, the CC50 with Vero, with CCRF-CEM, with Huh-7 and with PBMC was over 100 µM in each case. In addition, in the data set with Hepatitis C virus, the EC50 is over 10 µM.

With `Nc1nc2c(ncn2[C@@H]2O[C@H](CO)[C@@H](O)[C@@]2(F)Cl)c(=O)[nH]1`, the CC50 with Vero, with CCRF-CEM, in the data set on Huh-7 and with PBMC was over 100 µM each time. Further, the EC50 in the data set on Hepatitis C virus is over 10 µM. The EC90 in the data set on Hepatitis C virus is over 10 µM.

As to `CC(C)OC(=O)[C@H](C)N[P@](=O)(OC[C@H]1O[C@@H](n2cnc3c(=O)[nH]c(N)nc32)[C@](F)(Br)[C@@H]1O)Oc1ccccc1`, the CC50 in the data set on Vero, with CCRF-CEM, in the data set with Huh-7 and in the data set on PBMC was over 100 µM in each case. Further, the EC50 with Hepatitis C virus is over 10 µM. For the same compound, in the data set on Hepatitis C virus, the EC90 was over 10 µM.

In the case of `O=c1ccn([C@@H]2O[C@H](CO)[C@@H](O)[C@@]2(F)Br)c(=O)[nH]1`, the CC50 in the data set with Vero, with CCRF-CEM, in the data set on Huh-7 and in the data set on PBMC was over 100 µM in each case. For the same compound, the EC50 in the data set with Hepatitis C virus was over 10 µM. In the data set on Hepatitis C virus, the EC90 is over 10 µM.

In the case of `Nc1nc2c(ncn2[C@@H]2O[C@H](CO)[C@@H](O)[C@@]2(F)Br)c(=O)[nH]1`, the CC50 in the data set with Vero, with CCRF-CEM, in the data set on Huh-7 and in the data set on PBMC was over 100 µM each time. Further, in the data set on Hepatitis C virus, the EC50 is over 10 µM.

`Nc1ccn([C@@H]2O[C@H](CO)[C@@H](O)[C@@]2(F)Br)c(=O)n1`: the CC50 was 2.9 µM in the data set on Vero, 3.2 µM with CCRF-CEM, 2.9 µM in the data set with Huh-7 and over 100 µM with PBMC. The EC50 in the data set with Hepatitis C virus turned out to be 5.1 µM. In the data set on Hepatitis C virus, the EC90 was over 10 µM.

Turning to `Nc1ncnc2c1ncn2[C@@H]1O[C@H](CO)[C@@H](O)[C@@]1(F)Br`, the CC50 in the data set with Vero, in the data set with CCRF-CEM, in the data set on Huh-7 and in the data set with PBMC was over 100 µM in each case. Also, the EC50 with Hepatitis C virus is over 10 µM.

As for `CC(C)OC(=O)[C@H](C)NP(=O)(OC[C@H]1O[C@@H](n2cnc3c(N)ncnc32)[C@](F)(Br)[C@@H]1O)Oc1ccccc1` (mixture of isomers), the CC50 stood at 71 µM in the data set on Vero, 29 µM in the data set on CCRF-CEM, 6.9 µM with Huh-7 and 19 µM in the data set on PBMC. The EC50 in the data set with Hepatitis C virus is over 10 µM.

Consider `CC(C)OC(=O)[C@H](C)NP(=O)(OC[C@H]1O[C@@H](n2ccc(=O)[nH]c2=O)[C@](F)(Cl)[C@@H]1O)Oc1ccccc1` (mixture of isomers), for which the CC50 in the data set with Vero is over 100 µM; with CCRF-CEM, 90 µM; with Huh-7, 1.3 µM; with PBMC, over 100 µM. In addition, the EC50 in the data set with Hepatitis C virus amounted to 0.9 µM. The EC90 in the data set on Hepatitis C virus came out at 3.7 µM.

Consider `CC(C)OC(=O)[C@H](C)NP(=O)(OC[C@H]1O[C@@H](n2cnc3c(N)ncnc32)[C@](F)(Cl)[C@@H]1O)Oc1ccccc1` (mixture of isomers), for which the CC50 in the data set on Vero was over 100 µM; in the data set on CCRF-CEM it was 15 µM; in the data set on Huh-7, 1.6 µM; with PBMC it was 26 µM. The EC50 in the data set with Hepatitis C virus is 2.7 µM. Also, the EC90 with Hepatitis C virus is at least 10 µM.

For the compound `CC(C)OC(=O)[C@H](C)NP(=O)(OC[C@H]1O[C@@H](n2ccc(=O)[nH]c2=O)[C@](F)(Br)[C@@H]1O)Oc1ccccc1` (mixture of isomers), in data set [1], the 50% cytotoxic concentration (CC50) at 72 h is over 100 µM. In addition, the CC50 in the data set on Huh-7 stood at 8 µM. In the data set on Hepatitis C virus, the EC50 is 0.4 µM and the EC90 stood at 2 µM.

With `CC(C)OC(=O)[C@H](C)NP(=O)(OC[C@H]1O[C@@H](n2ccc(N)nc2=O)[C@](F)(Br)[C@@H]1O)Oc1ccccc1` (mixture of isomers), the CC50 in the data set on Vero was over 100 µM; in the data set with CCRF-CEM it was over 100 µM; in the data set with Huh-7, 6.8 µM; with PBMC, over 100 µM. The EC50 in the data set on Hepatitis C virus stood at 2.4 µM. Besides, the EC90 in the data set on Hepatitis C virus is at least 10 µM.

For `CC(C)OC(=O)[C@H](C)NP(=O)(OC[C@H]1O[C@@H](n2ccc(N)nc2=O)[C@](F)(Cl)[C@@H]1O)Oc1ccccc1` (mixture of isomers), the CC50 in the data set on Vero is over 100 µM; with CCRF-CEM it was over 100 µM; in the data set on Huh-7, 23 µM; with PBMC it was over 100 µM. For the same compound, the EC50 in the data set on Hepatitis C virus was found to be 0.7 µM. In addition, the EC90 in the data set with Hepatitis C virus stood at 3.4 µM.

Take `CC(C)OC(=O)[C@H](C)NP(=O)(OC[C@H]1O[C@@H](n2cnc3c(=O)[nH]c(N)nc32)[C@](F)(Cl)[C@@H]1O)Oc1ccccc1` (mixture of isomers): the CC50 with Vero was over 100 µM; in the data set with CCRF-CEM it was 84 µM; in the data set on Huh-7, over 100 µM; with PBMC it was over 100 µM. Further, the concentration giving a half-maximal response (EC50) in the data set on Hepatitis C virus was over 10 µM.

`CC(C)OC(=O)[C@H](C)N[P@](=O)(OC[C@H]1O[C@@H](n2ccc(=O)[nH]c2=O)[C@](C)(F)[C@@H]1O)Oc1ccccc1` [SOFOSBUVIR] came in with a CC50 at 72 h in [1] of over 100 µM. Also, the CC50 at 144 h in data set [2] and in data set [4] was over 100 µM each time. For the same compound, the CC50 at 120 h in data set [3] was over 100 µM. Also, in the data set with Hepatitis C virus, the EC50 came to 0.05 µM. For the same compound, in the data set on Hepatitis C virus, the EC90 turned out to be 0.37 µM.

These data come from ChEMBL document CHEMBL4411320, “Synthesis and anti-HCV activity of β-d-2'-deoxy-2'-α-chloro-2'-β-fluoro and β-d-2'-deoxy-2'-α-bromo-2'-β-fluoro nucleosides and their phosphoramidate prodrugs” (Bioorg Med Chem, 2019).
